Results taken from PMC9529790 (Nature chemical biology, 2022).

Experiments:
[1] = tested on: parental and 5-FU-resistant SW480 cell lines; assay: Spheroid growth of parental and 5-FU-resistant SW480 lines; type: cell-based, human; conditions: spheroids
Outline: (§1)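 SW480 cells were seeded on solidified Matrigel in RPMI-1640 spheroid medium containing 20 ng/mL EGF, 20 ng/mL FGF, heparin, N-2 supplement and penicillin/streptomycin. Seeding was 1,000 cells/well (96-well) or 5,000 cells/well (24-well). Test compound was added in medium and cultures were grown 7 days at 37 °C with 5% CO2. Spheroids were imaged by phase contrast (some stained with crystal violet), and small objects excluded before area analysis.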

[2] = molecular target: T1, ALDH1B1 (Homo sapiens, UniProt P30837); assay: ALDEFLUOR assay, ALDH1B1 transiently expressed in ALDH1A3-/- A375 cells; type: cell-based; conditions: flow cytometry
T1 sequence (P30837 18-517): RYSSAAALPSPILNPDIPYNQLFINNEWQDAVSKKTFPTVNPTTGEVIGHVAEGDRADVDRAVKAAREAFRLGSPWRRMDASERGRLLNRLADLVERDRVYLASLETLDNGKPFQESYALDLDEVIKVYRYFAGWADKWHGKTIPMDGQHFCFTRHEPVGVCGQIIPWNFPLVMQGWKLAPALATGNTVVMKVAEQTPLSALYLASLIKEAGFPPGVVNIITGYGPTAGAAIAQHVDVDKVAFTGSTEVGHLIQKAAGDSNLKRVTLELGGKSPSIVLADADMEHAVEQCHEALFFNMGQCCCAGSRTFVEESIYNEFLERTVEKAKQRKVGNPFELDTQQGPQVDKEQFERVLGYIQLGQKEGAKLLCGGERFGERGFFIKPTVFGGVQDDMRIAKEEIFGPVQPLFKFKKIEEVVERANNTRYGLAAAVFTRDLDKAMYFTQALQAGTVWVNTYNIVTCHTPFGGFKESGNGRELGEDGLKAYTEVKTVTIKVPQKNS
Outline: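 ALDH1A3-knockout A375 cells were grown 24 h, then transfected with empty pCMV6, pCMV6-GFP (to estimate transfection efficiency) or pCMV6-ALDH1B1. Medium was changed at 24 h and cells grown another 24 h. Trypsinized cells in ALDEFLUOR buffer were exposed to test compound for 15 min at 37 °C with 5% CO2, then to ALDEFLUOR reagent for 30 min. Live single cells (DAPI gating) were analysed by flow cytometry; read-out is % of cells outside the negative-control gate (ALDEFLUOR vs SSC-A).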

[3] = molecular target: T2, endogenous ALDH1B1 in live SW480 cells (Homo sapiens, UniProt P30837); assay: Cellular thermal shift assay; type: binding; conditions: 10 µM, 1 hour
T2 sequence (P30837 18-517): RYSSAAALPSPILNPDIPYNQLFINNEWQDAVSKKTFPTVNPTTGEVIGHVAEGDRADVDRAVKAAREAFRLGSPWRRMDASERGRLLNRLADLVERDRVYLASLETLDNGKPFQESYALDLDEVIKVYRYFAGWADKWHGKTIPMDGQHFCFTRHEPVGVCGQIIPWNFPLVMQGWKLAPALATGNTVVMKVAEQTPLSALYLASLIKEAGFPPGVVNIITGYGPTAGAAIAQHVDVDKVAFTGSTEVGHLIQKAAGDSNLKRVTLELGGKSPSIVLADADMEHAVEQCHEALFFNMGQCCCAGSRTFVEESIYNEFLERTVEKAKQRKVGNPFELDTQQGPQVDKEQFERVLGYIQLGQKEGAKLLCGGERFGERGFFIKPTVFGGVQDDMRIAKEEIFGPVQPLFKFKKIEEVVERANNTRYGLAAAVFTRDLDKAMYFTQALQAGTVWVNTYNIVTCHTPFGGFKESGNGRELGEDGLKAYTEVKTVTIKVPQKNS
Outline: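 SW480 cells were grown in 15-cm dishes, trypsinized at about 80% confluence, and kept live in the incubator for 1 h. Cells were then pelleted at 480 x g for 5 min, washed with PBS and resuspended in PBS with protease inhibitors. Total protein per lane was checked on stain-free gels alongside immunoblotting of ALDH1B1.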

[4] = tested on: SW480 cells; assay: Thermal proteome profiling; type: binding, human; conditions: 2 µM, 1 hour; cutoffs ΔTm ≥ 1.5 °C and P < 0.05
[5] = tested on: colorectal tumor PDO lines; assay: Patient-derived organoid viability; type: cell-based, human; conditions: seven days treatment; CTO1-CTO4
Outline: (§2)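 Organoids (wild-type colon or colorectal tumour) were dissociated with TrypLE plus 10 µM Y-27632. They were plated as 10-µL BME-2 domes at 1,000 cells/µL in WENR medium with 10 µM Y-27632 and 2.5 µM CHIR99021, and grown 3–5 days. Test compound at varying concentrations in WENR was then given for 7 days. Viability was read as resazurin metabolism with 10% Alamar Blue: 4 h for tumour PDOs, 6 h for wild-type PDOs, at 37 °C in the dark.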

[6] = tested on: wild-type colon PDOs; assay: Patient-derived organoid viability; type: cell-based, human; conditions: seven days treatment; compared with tumor PDOs
Outline: as §2

[7] = tested on: ALDH1B1 variants (E124G/N457G and V173I/N457G); assay: Inhibitor resistance of ALDH1B1 mutants; type: biochemical, human
Outline: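 A375 ALDH1A3-knockout cells were transfected (3:1 DNA:FuGENE HD) with wild-type or mutant pCMV6-ALDH1B1 and grown 48 h. Cells in ALDEFLUOR buffer received ALDEFLUOR reagent. Within 10 s, aliquots were moved to tubes holding DMSO, DEAB (1.5 mM stock in EtOH) or test compound (100 µM or 10 µM stocks in DMSO). Tubes were incubated 30 min at 37 °C, cells pelleted, and analysed by flow cytometry.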

[8] = tested on: E124G/N457G mutant-expressing cells; type: cell-based, human
Outline: as §1

[9] = molecular target: T3, ALDH1B1 (aldehyde dehydrogenase 1B1), human recombinant, mitochondria-targeting sequence removed (human), P30837; assay: crystal structure; conditions: remark: other sources report otherwise
T3 chain: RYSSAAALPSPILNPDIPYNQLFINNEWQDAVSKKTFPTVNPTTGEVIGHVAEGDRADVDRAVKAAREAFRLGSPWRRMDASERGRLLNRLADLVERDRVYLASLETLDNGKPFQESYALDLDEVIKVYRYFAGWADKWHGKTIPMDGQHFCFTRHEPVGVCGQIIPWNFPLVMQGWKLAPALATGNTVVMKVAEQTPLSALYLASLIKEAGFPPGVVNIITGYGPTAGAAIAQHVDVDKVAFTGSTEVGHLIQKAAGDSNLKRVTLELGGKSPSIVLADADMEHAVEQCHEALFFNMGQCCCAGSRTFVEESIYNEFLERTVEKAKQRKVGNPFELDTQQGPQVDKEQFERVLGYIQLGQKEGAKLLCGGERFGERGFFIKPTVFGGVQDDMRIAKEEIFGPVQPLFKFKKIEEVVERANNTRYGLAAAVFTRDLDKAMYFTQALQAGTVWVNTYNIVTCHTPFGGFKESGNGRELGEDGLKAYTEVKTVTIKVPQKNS

## O=c1[nH]cc(F)c(=O)[nH]1 [5-FU]
[1]
  loss of sensitivity of 5-FU-resistant SW480 line versus parental line: approximately 20 fold

## CCN(CC)c1ccc(C=O)cc1 [DEAB, N,N-diethylaminobenzaldehyde]
[2]
  cellular ALDH1B1 activity (ALDEFLUOR signal): abrogated

## COc1cc(Cl)ccc1C1=CN(c2ccc(-c3ccccc3OC)cc2)C2=NCCCN12.O=CO [IGUANA-1]
[3]
  thermal stabilization of ALDH1B1: stabilizes endogenous ALDH1B1
[4]
  inhibitor-dependent change in thermal stability (ΔTm), proteome-wide: largest inhibitor-dependent increase in thermal stability
[5]
  growth of colorectal adenocarcinoma PDOs: inhibit the growth of each line
[6]
  sensitivity of wild-type colon PDOs: less sensitive
[7]
  inhibitor sensitivity of ALDH1B1 variants: markedly reduced inhibitor sensitivity
[8]
  resistance of mutant-expressing spheroid cultures versus wild-type ALDH1B1: more resistant

B1: ALDH1B1 (aldehyde dehydrogenase 1B1), human recombinant, mitochondria-targeting sequence removed, P30837 18-517 (enzyme)
chain: RYSSAAALPSPILNPDIPYNQLFINNEWQDAVSKKTFPTVNPTTGEVIGHVAEGDRADVDRAVKAAREAFRLGSPWRRMDASERGRLLNRLADLVERDRVYLASLETLDNGKPFQESYALDLDEVIKVYRYFAGWADKWHGKTIPMDGQHFCFTRHEPVGVCGQIIPWNFPLVMQGWKLAPALATGNTVVMKVAEQTPLSALYLASLIKEAGFPPGVVNIITGYGPTAGAAIAQHVDVDKVAFTGSTEVGHLIQKAAGDSNLKRVTLELGGKSPSIVLADADMEHAVEQCHEALFFNMGQCCCAGSRTFVEESIYNEFLERTVEKAKQRKVGNPFELDTQQGPQVDKEQFERVLGYIQLGQKEGAKLLCGGERFGERGFFIKPTVFGGVQDDMRIAKEEIFGPVQPLFKFKKIEEVVERANNTRYGLAAAVFTRDLDKAMYFTQALQAGTVWVNTYNIVTCHTPFGGFKESGNGRELGEDGLKAYTEVKTVTIKVPQKNS
[9]
  stoichiometry N: 4
